Source: PubChem BioAssay
In the library only some 2.6% were active in any assay of this set; here they are far more common.
T cruzi repl – T. cruzi replication inhibition | T. cruzi beta-gal in NIH3T3, luminescence, 90 h | inhibition, % (no concentration beside the values) | hit rate 1.4% among 300,000 | AID 1885;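 active = mean inhibition across valid replicates above about 55%, limit read from the data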;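 also: signal also drops with host cell toxicity which is not excluded here; 0% = plate median of DMSO wells and 100% = zero luminescence signal; higher percent means less beta-gal luminescence so fewer parasites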
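assay system = mouse NIH/3T3 fibroblasts infected with β-gal-expressing T. cruzi Tulahuen C4 | input = 5,000 NIH/3T3 host cells per well | buffer or medium = DMEM plus 2% FBS | timing = 3 h host attachment, then at least 90 h co-culture | measured by = GalScreen luminescence, 60 min | evaluation = luminescence reflecting intracellular parasite burden, expressed as percent inhibition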
PolyA inhibitor – yeast polyadenylation inhibition; S. cerevisiae SKY197-pL101 polyadenylation reporter, beta-gal luminescence; efflux-impaired pdr1/pdr3 knockout yeast; score 100 = 6 SD above DMSO; activity score, % at 12 µM; hit rate 0.02% among 300,000; AID 1875;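 active = lowest replicate activity score at least 50, where 100 means six control SD above control mean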;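 also: yeast exposed to compound for 9 h at 30 °C; higher score means more reporter readthrough which indicates perturbed polyadenylation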
CHT inh – inhibitors of human choline transporter CHT. CHT-expressing cells, membrane potential dye, choline response; hits give low values. B-score at 10 µM. hit rate 0.86% among 310,000;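 active = B-score over 3 SD under the library average, and starting fluorescence ratio not unusually high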;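 also: choline stimulus applied at its EC90 after an EC20 pre-addition; B-score computed on integrated fluorescence ratio after choline addition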
Target sequence (Q9GZV3 whole entry, looked up): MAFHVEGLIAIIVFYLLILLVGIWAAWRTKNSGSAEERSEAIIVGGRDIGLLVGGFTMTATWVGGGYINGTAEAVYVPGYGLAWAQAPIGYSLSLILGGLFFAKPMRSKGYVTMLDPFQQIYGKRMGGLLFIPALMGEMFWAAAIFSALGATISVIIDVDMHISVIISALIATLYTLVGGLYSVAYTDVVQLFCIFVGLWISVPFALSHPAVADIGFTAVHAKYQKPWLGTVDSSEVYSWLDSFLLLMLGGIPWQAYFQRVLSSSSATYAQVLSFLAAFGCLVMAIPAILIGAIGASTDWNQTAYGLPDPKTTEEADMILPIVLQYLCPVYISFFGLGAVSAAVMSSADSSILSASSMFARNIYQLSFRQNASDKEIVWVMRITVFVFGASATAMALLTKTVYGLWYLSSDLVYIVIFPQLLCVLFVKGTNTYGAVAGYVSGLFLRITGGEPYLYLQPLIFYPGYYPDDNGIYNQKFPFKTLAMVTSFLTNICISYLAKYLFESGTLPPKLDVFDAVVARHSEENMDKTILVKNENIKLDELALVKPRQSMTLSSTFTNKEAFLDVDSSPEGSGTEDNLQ
CHT PAM – human CHT allosteric activation | hit rate 0.49% among 310,000 | Q9GZV3 | B-score at 10 µM | CHT-expressing cells, membrane potential dye, choline EC20; hits give high values; LV-AA mutant CHT in HEK293 cells;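 active = initial fluorescence not abnormally high and integrated response B-score, plate-corrected, over 3 SD above library mean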
CHT act confirm – confirmation of human choline transporter (CHT) activators; shares compounds with CHT PAM; CHT-expressing cells, membrane potential dye fluorescence (FDSS); % of choline EC20–EC90 response window; HEK293 expressing CHT LV-AA mutant; choline added at its EC20; activation, % at 10 µM; hit rate 91% among 2,500; AID 504833;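 active = primary screen active, with duplicate mean activation above negative control mean plus 3 SD, cut at about 11% in these data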
HEK293 MP dye – counter-screen for CHT activators: effect in parental HEK293 cells. hit rate 62% among 2,500. shares compounds with CHT PAM. membrane potential dye fluorescence (FDSS); measured after EC20 choline addition. ratio readout change at 10 µM, hits read low;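 active = duplicate-averaged ratio beyond 3 SD from buffer wells, up or down, though filed actives are nearly all decreases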
Active calls of the source: *; i = inactive; ? = inconclusive; . = not tested or not shown.

SMILES	T cruzi repl	PolyA inhibitor	CHT inh	CHT PAM	CHT act confirm	HEK293 MP dye
O=C(Nc1ccccc1)C(=O)Nc1ccc2c(c1)N(C(=O)C1CC1)CCC2	2	10	i	i	.	.
O=C(O)c1ccccc1CSc1nnc2c(n1)[nH]c1ccccc12	3	-11	i	i	.	.
CC1CCCCN1C(=O)CN(C)S(=O)(=O)c1cccc2nsnc12 (stereo not given)	-20	19	i	i	.	.
c1ccc(CCCN2CCN(c3ccccc3)CC2)cc1	12	-21	i	i	.	.
CCOC(=O)c1nc(Nc2ccc(OC)cc2)c2ccccc2n1	6	11	i	i	.	.
COc1ccc(C(=O)OCCN2CCN(C3=NS(=O)(=O)c4ccccc43)CC2)cc1OC	5	16	i	i	.	.
CCOc1ccc(Cc2c(Cl)nc(SC)nc2N(C)C)cc1	-54	-7	i	6.4*	28*	i
Cc1cccc(NS(=O)(=O)c2cn(C)c(=O)n(C)c2=O)c1C	-10	-12	i	i	.	.
COc1ccc(CCNC(=O)COc2ncnc3cc([N+](=O)[O-])ccc23)cc1	30	6	i	i	.	.
COC(=O)C1=CN(c2cc(C)cc(C)c2)C=C(C(=O)OC)C1c1ccc(OC)c(O)c1	37	-6	i	i	.	.
Cc1ccc(-c2c(C(=O)N(C)Cc3ccccc3)oc(=O)c3ccccc23)cc1	28	-26	i	i	32*	i
CC(C)CCNC(=O)/C=C/c1ccc(Br)cc1	-17	16	i	i	25*	i
O=C(c1ccc(Cn2c(=S)[nH]c3ccc(N4CCOCC4)cc3c2=O)cc1)N1CCC(N2CCCCC2)CC1	10	5	i	i	.	.
O=C(O)CC(NC(=O)C1CCCCC1)c1ccc(OC2CCCC2)cc1 (stereo not given)	-20	1	i	i	.	.
C[n+]1ccccc1/C=C/c1ccc(F)c(F)c1	5	10	i	8.3*	58*	-65*
CN(Cc1cccc2ccccc12)C(=O)c1cc(COc2c(F)cccc2F)on1	32	11	i	i	40*	i
Clc1ccccc1-c1nn2c(-c3ccccn3)nnc2s1	9	1	i	i	43*	-38*
CCN(Cc1cccc(OC)c1)CC1CCCN(CCc2cccc(OC)c2)C1 (stereo not given)	53	13	i	i	.	.
O=C(Nc1ccc(CN2CCOCC2)cc1)c1ccc(-c2cccc([N+](=O)[O-])c2)o1	16	7	i	i	.	.
CCCn1c2c(c(=N)c3c1CCC3)CCC2	45	18	i	6.6*	59*	-52*
COc1ccc(CNC(=O)CN2C(=O)CCSc3ccc(S(=O)(=O)N4CCCC4)cc32)cc1	15	-4	i	i	.	.
CC(C)(C)c1ccc(C(=O)N2CCC(=O)N(C(COCc3ccccc3)Cc3ccccc3)CC2)cc1 (stereo not given)	9	1	i	i	3	i
O=C(NCC1CCN(Cc2cccc(Cl)c2)CC1)Nc1ccc(Cl)cc1	50	-6	i	i	.	.
COc1ccccc1C1CC(c2ccc(Cl)cc2)Nc2ncnn21 (stereo not given)	19	4	i	i	30*	i
CCOC(=O)c1sc2nc(SCC#N)n(CCCN3CCCC3=O)c(=O)c2c1C	33	12	i	i	21*	i
SMILES	T cruzi repl	PolyA inhibitor	CHT inh	CHT PAM	CHT act confirm	HEK293 MP dye
Cc1cccc(C)c1OCc1cc(C(=O)N2CCN3CCCC3C2)no1 (stereo not given)	14	5	i	i	.	.
O=C(Nc1ccc2nc(SCc3ccc(Cl)cc3)sc2c1)c1ccccc1C(=O)N1CCOCC1	18	7	i	i	46*	i
COc1ccc(-c2nnc(SCC(=O)NC3CCCC3)n2C)cc1	-9	-1	i	i	.	.
Cc1cc2c3c(ccc(C)c3n1)N=CN2c1ccccc1	12	0	i	i	49*	-60*
CCCCNc1c(-c2ccc(SC(C)CC)cc2)nc2ccccn12 (stereo not given)	37	1	i	i	.	.
Cn1c(=O)n(C)c2cc(/C=N/n3cnnc3)ccc21	?	10	i	8.7*	70*	-69*
COc1ccc(/C=N/Nc2ccccn2)cc1O	3	11	i	i	35*	-48*
Cc1ccc(/C=N/n2c(C)nnc2C)cc1	-25	3	i	i	.	.
CCOC(=O)N1CCC(N2Cc3cccc(C(=O)NCC4CCN(CC(C)C)C4)c3C2=O)CC1 (stereo not given)	.	.	i	6.3*	53*	-34*
CCc1ccc(NC(=O)CSc2nc3ccccc3c(=O)n2CCCN2CCC(C)CC2)cc1	25	8	i	i	17*	i
CN(C)C=NCCn1c(N2CCOCC2)nc2c1c(=O)n(C)c(=O)n2C	-4	-1	i	14*	68*	-70*
CCOC(=O)c1cnn(-c2sc(C(=O)OCC)c(C)c2C(=O)OCC)c1N	-10	10	i	6.6*	-3	i
CCOc1ccc(S(=O)(=O)N(CC)CC)cc1NC(=O)c1ccc(N2CCCC2=O)cc1	34	-25	i	i	.	.
CCOC(=O)C1(Cc2cccc(Cl)c2)CCCN(C(=O)C(C)(C)C)C1 (stereo not given)	-16	-9	i	i	.	.
CCN(CC)CCCNC1=C(Cl)C(=O)c2ccccc2C1=O	79*	-12	i	i	61*	-54*
CCCn1c2c(c(=N)c3c1CCC3)CCCC2	53	-2	i	7.9*	50*	-72*
O=C(C1=C[C@@H](c2ccc3c(c2)OCO3)C[C@@H](OCCCCO)O1)N1CCN(Cc2ccc3c(c2)OCO3)CC1	3	-12	i	i	.	.
CC(C)c1nc(CNC(=O)C2CCC(=O)N(CCc3ccc(Cl)cc3)C2)no1 (stereo not given)	2	-15	i	i	.	.
COc1cccc(O)c1CN1CCC(n2nccc2NC(=O)c2ccc3c(c2)OCO3)CC1	9	12	i	i	.	.
COc1ccccc1NS(=O)(=O)c1cc(N2Cc3ccccc3C2=N)ccc1N1CCOCC1	0	-16	i	i	37*	-45*
O=C(COC(=O)C1CCN(c2ccc(C(F)(F)F)cn2)CC1)NC1CCCCC1	-7	-14	i	i	6	i
O=C(NC1CCCC1)C(c1ccsc1)N(Cc1ccccc1)C(=O)Cc1cccs1 (stereo not given)	15	-11	i	6.9*	43*	i
O=C1N=C(N2CCOCC2)S/C1=C/c1ccc(-c2ccc(F)cc2)o1	32	6	i	i	.	.
CC1=CC(=O)C=C(C)C1=NOS(=O)(=O)c1ccccc1	39	-1	.	.	.	.
O=C(NN=C1CCCC1)c1ccccc1OCc1ccc(Cl)cc1	30	-9	i	10*	13*	i
